Key:
Assay type in all cases: ADME, organism-based
Blood = test: Biodistribution in C57Bl/6JRccHsd mouse blood at 2.86 +/- 1.26 MBq, iv measured at 80 mins by SPECT analysis; settings: in vivo
Procedure, shortened: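 Organs excised at 5, 20, 40, 80 or 160 min and radioactivity gamma-counted as %ID/g (brain also as %ID). Blocking groups received KYP-2047 (50 µmol/kg, 10 mL/kg, 1% DMSO in 0.9% NaCl) i.p. 10 min before tracer. Mean ± SD, n = 2–4 per time point. Blocking compared by two-tailed Student's t test.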

[1] = Plasma protein binding in iv dosed C57Bl/6JRccHsd mouse measured at 20 mins post dose pretreated with 50 umol/kg, ip prolyl oligopeptidase inhibitor KYP-2047 10 mins before compound dosing by SPECT analysis; settings: in vivo
Procedure, shortened: (§1)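 Male mice given 3.6 MBq tracer i.v. via lateral tail vein; blocking groups got POP inhibitor i.p. (50 µmol/kg, 10 mL/kg, 1% DMSO in 0.9% NaCl) 10 min before. Heparinized cardiac blood on ice, gamma-counted, spun 5 min at 2000 g; plasma counted, precipitated with 1.5 volumes acetonitrile, respun; cell-bound, protein-bound and free fractions expressed as % of blood activity; n = 3.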

Mus musculus = test: Biodistribution in gastrocnemius muscle of iv dosed C57BL/6JRccHsd mouse turpentine-induced acute localized inflammation model after 20 mins to 24 hrs by SPEC-CT analysis (reference value: 2.0 +/- 0.6 %ID/g); settings: in vivo
[2] = Fraction unbound in iv dosed C57Bl/6JRccHsd mouse plasma measured at 20 mins post dose pretreated with 50 umol/kg, ip prolyl oligopeptidase inhibitor KYP-2047 10 mins before compound dosing by SPECT analysis; procedure, shortened: as §1
[3] = Drug uptake in iv dosed C57Bl/6JRccHsd mouse blood cells measured at 80 mins; settings: in vivo
Procedure, shortened: (§2)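 Mice got tracer i.v., some after i.p. KYP-2047 (50 µmol/kg) 10 min before. Cardiac blood was collected at 20, 40, 80 or 160 min and spun 5 min at 2000 g into cells and plasma. Plasma was precipitated with acetonitrile and pellet and supernatant were gamma-counted. Activity in cells, protein-bound and free plasma is given as % of total blood activity, n = 3.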

[4] = Biodistribution in brain of iv dosed C57BL/6JRccHsd mouse LPS-induced acute neuroinflammation model dosed 24 hrs after LPS challenge and measured at 80 mins post dose
Procedure, shortened: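 Male mice under isoflurane got a stereotaxic LPS injection (E. coli 055:B5) into the left striatum, with buprenorphine 0.1 mg/kg s.c. for post-operative pain. The right hemisphere served as intact control. Tracer was given i.v. 24 h later. Left and right hemisphere and whole-brain radioactivity were measured 80 min post injection as %ID/g or %ID, n = 3.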

[5] = Fraction unbound in iv dosed C57Bl/6JRccHsd mouse plasma measured at 20 mins; procedure, shortened: as §2

Drug uptake (Blood): 2.1 % ID/g | PPB [1]: 0% | Drug uptake (Mus musculus): 0.8 % ID/g | fraction unbound at 20 min [2]: 0.47 | Drug uptake [3]: 84% | tissue uptake at 80 min [4]: 0.6 %ID | fraction unbound at 20 min [5]: 0.03
Structure (SMILES): N#C[C@@H]1CCCN1C(=O)[C@@H]1CCCN1C(=O)CCCc1ccc([123I])cc1
